Marks after values point to notes of the source that are not given here. Values belong to the compound of their own block, whether it stands above or below them.
Experiments:
[1] = system: A549 human lung cancer cell line; test: Differential cytotoxicity
Non-enzymatic stability = format: physicochemical; settings: for percent BAPC hydrolysis/cleavage (non-enzymatic) in phosphate buffer: pH 7.4, 48 h
tubulin = test: Inhibition of [3H]colchicine binding to tubulin; settings: 1.0 μM tubulin, 5.0 μM [3H]colchicine
Procedure, shortened: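 Incubation was 10 min at 37 °C, when control binding is about 50% complete. Bound ligand was collected on paired filters and scintillation-counted at least 18 h later. Counts were corrected for filter-bound colchicine without tubulin, and percent inhibition was calculated against no-inhibitor controls.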

[2] = biological target: T1, Rat NADPH-cytochrome P450 oxidoreductase (POR) supersomes (Rattus norvegicus, UniProt P00388); test: NADPH-cytochrome P450 oxidoreductase cleavage assay; format: in vitro ADME; settings: for percent BAPC cleavage by POR: 90 min, anaerobic, 37 °C, NC = no cleavage observed
T1 sequence (P00388 1-678): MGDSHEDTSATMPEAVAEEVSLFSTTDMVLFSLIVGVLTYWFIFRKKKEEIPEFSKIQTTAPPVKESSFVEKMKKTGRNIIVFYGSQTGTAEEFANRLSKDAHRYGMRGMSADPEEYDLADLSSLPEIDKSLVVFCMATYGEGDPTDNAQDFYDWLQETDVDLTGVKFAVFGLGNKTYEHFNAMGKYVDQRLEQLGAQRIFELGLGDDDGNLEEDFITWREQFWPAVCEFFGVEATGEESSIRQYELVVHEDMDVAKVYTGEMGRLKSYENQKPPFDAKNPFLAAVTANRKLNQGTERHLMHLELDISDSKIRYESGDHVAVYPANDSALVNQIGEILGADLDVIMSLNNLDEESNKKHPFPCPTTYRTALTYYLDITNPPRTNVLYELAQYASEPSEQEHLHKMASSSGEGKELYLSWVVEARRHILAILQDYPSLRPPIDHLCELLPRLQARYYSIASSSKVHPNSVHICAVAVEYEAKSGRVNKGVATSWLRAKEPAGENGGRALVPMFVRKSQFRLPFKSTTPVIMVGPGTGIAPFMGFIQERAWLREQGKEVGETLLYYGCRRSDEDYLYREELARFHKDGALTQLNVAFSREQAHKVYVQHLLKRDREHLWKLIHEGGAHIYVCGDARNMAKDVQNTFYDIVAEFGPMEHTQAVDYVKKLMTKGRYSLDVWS

[3] = system: orthotopic 4T1-luc breast tumors; test: In vivo dynamic bioluminescence imaging; set-up: species or system BALB/c mice; settings: 180 mg/kg IP single dose
Procedure, shortened: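 Cells: 4T1-luc, firefly luciferase-expressing, grown in RPMI1640 with 10% FBS. 10⁶ cells in PBS with 30% Matrigel were implanted into the left upper ventral mammary fat pad of female BALB/cJ mice and grown 11 days to 10–12 mm. Baseline BLI was taken under 2% isoflurane after SC D-luciferin (120 mg/kg). Then a single IP dose of test compound was given (180 mg/kg in DPS, n=3), with vehicle and combretastatin A-4 phosphate (120 mg/kg) controls. Imaging (~20 min) was repeated at 4, 24 and 48 h with fresh luciferin, comparing area under the light-emission curve.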

4T1-luc tumors = test: H&E histology of harvested tumors; format: in vivo, BALB/c mice; settings: 180 mg/kg IP
Procedure, shortened: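 4T1-luc orthotopic mammary fat pad tumors in female BALB/cJ mice were dosed once IP with test compound (180 mg/kg in DPS vehicle). Tumors were harvested at 72 h, or after further imaging at 96 h, when survivors were killed by cervical dislocation under isoflurane. They were stained with hematoxylin and eosin. Each tumor's histology was matched to its BLI response.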

Compound: Br.O=[N+]([O-])c1nccn1CC(O)CNCCBr (centres unmarked) [RB6145]
hypoxia cytotoxicity ratio (HCR) ([1]; A549, GI50 oxic versus anoxic, drug removal step omitted): >3.7

Compound: Nc1n[n+]([O-])c2ccccc2[n+]1[O-] [Tirapazamine]
hypoxia cytotoxicity ratio (HCR) ([1]; assays in which drug was washed out after 4 h): > 62

percent BAPC hydrolysis/cleavage (non-enzymatic) in phosphate buffer (Non-enzymatic stability): 0%
Compound: COc1cc(/C=C\c2ccc(OC)c3c2OC(c2ccc([N+](=O)[O-])s2)O3)cc(OC)c1OC (centres unmarked) [compound 35, (Z)-4-Methoxy-2-(5-nitrothiophen-2-yl)-7-(3,4,5-trimethoxystyryl)-benzo[d][1,3]dioxole]

Compound: COc1cc(/C=C\c2ccc(OC)c3c2OC(C)(c2ccc([N+](=O)[O-])s2)O3)cc(OC)c1OC (centres unmarked) [compound 36, (Z)-4-Methoxy-2-methyl-2-(5-nitrothiophen-2-yl)-7-(3,4,5-trimethoxystyryl)-benzo[d][1,3]dioxole]
percent BAPC hydrolysis/cleavage (non-enzymatic) in phosphate buffer (Non-enzymatic stability): 0%

Compound: COc1ccc(/C=C\c2cc(OC)c(OC)c(OC)c2)c(OCc2ccc([N+](=O)[O-])s2)c1O [compound 37, (Z)-6-Methoxy-2-((5-nitrothiophen-2-yl)methoxy)-3-(3,4,5-trimethoxystyryl)phenol]
percent BAPC hydrolysis/cleavage (non-enzymatic) in phosphate buffer (Non-enzymatic stability): 0^b %

Compound: COc1ccc(/C=C\c2cc(OC)c(OC)c(OC)c2)c(OC(C)c2ccc([N+](=O)[O-])s2)c1O (centres unmarked) [compound 38, (Z)-6-Methoxy-2-(1-(5-nitrothiophen-2-yl)ethoxy)-3-(3,4,5-trimethoxystyryl)phenol]
percent BAPC hydrolysis/cleavage (non-enzymatic) in phosphate buffer (Non-enzymatic stability): 0.5^c %

Compound: COc1cc(/C=C\c2ccc(OC)c(OCc3ccc([N+](=O)[O-])s3)c2O)cc(OC)c1OC [compound 39, (Z)-3-Methoxy-2-((5-nitrothiophen-2-yl)methoxy)-6-(3,4,5-trimethoxystyryl)phenol]
percent BAPC hydrolysis/cleavage (non-enzymatic) in phosphate buffer (Non-enzymatic stability): 0^b %

Compound: COc1cc(/C=C\c2ccc(OC)c(OC(C)c3ccc([N+](=O)[O-])s3)c2O)cc(OC)c1OC (centres unmarked) [compound 40, (Z)-3-Methoxy-2-(1-(5-nitrothiophen-2-yl)ethoxy)-6-(3,4,5-trimethoxystyryl)phenol]
percent BAPC hydrolysis/cleavage (non-enzymatic) in phosphate buffer (Non-enzymatic stability): 0^c %

Compound: COc1ccc(/C=C\c2cc(OC)c(OC)c(OC)c2)c(OC(C)(C)c2ccc([N+](=O)[O-])s2)c1O [compound 41, (Z)-6-Methoxy-2-((2-(5-nitrothiophen-2-yl)propan-2-yl)oxy)-3-(3,4,5-trimethoxystyryl)phenol]
spontaneous hydrolysis in pH 7.4 buffer (Non-enzymatic stability; first 150 min): no apparent spontaneous hydrolysis | hydrolysis in pH 7.4 buffer (Non-enzymatic stability; incubated 24–48 h): mostly hydrolyzed | percent BAPC hydrolysis/cleavage (non-enzymatic) in phosphate buffer (Non-enzymatic stability): 100%

Compound: COc1ccc(/C=C\c2cc(OC)c(OC)c(OC)c2)cc1O [compound 42, combretastatin A-4]
inhibition of colchicine binding % inhibition ± SD (tubulin; compound at 1 μM): 84±2% | inhibition of colchicine binding % inhibition ± SD (tubulin; compound at 5 μM): 97±0.7%

Compound: COc1ccc(/C=C\c2cc(OC)c(OC)c(OC)c2)cc1OC(C)(C)c1ccc([N+](=O)[O-])s1 [compound 45, (Z)-2-(2-(2-Methoxy-5-(3,4,5-trimethoxystyryl)phenoxy)propan-2-yl)-5-nitrothiophene]
percent BAPC cleavage by POR [2]: 25% | cleavage by POR supersomes ([2]; 24 h, anaerobic conditions): Complete cleavage | stability in phosphate buffer (Non-enzymatic stability; pH 7.4, 24 h): stable | decrease in light emission (BLI) ([3]; 4 h, two of three mice): > 80% | depression of light emission (BLI) ([3]; 24 h, the two responding tumors): > 75% | light emission (BLI) recovery ([3]; by 48 h, the two responding tumors): substantial recovery | tumor necrosis (H&E) (4T1-luc tumors; BLI-unresponsive tumor): 47% | tumor necrosis (H&E) (4T1-luc tumors; tumor showing a strong BLI signal response): 55%

Compound: (Z)-3-Methoxy-2-(2-(5-nitrothiophen-2-yl)propoxy)-6-(3,4,5-trimethoxystyryl)-phenyl-4-methylbenzenesulfonate [compound 23]
percent BAPC cleavage by POR [2]: 13.5% | percent BAPC hydrolysis/cleavage (non-enzymatic) in phosphate buffer (Non-enzymatic stability): 0.84%

Source: article PMC7644341 (Journal of natural products, 2020)
